Series [1] in a line: melting temperature; fluorescence melt of hairpins on a sequencing array, two-state fit, raised by 9.35 °C to match UV melts. Conditions: sodium 0.088 M. The method, boiled down: (§1)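 Bootstrapped two-state fits yielded melting temperature and folding enthalpy for library hairpins. Cy3 fluorescence, with annealed Cy3 and quencher oligos, was imaged on a sequenced MiSeq flow cell in 50 mM Na-HEPES pH 8.0, 25 mM NaCl in 2.5 °C steps up to 60 °C, and normalised to pre-quench Cy3 and to control constructs. Four replicates were combined by inverse variance, and fitted temperatures were raised by 9.35 °C to match UV melts.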

Series [2] can be described thus: folding enthalpy; higher = less favourable; fluorescence melt of hairpins on a sequencing array, two-state fit. Conditions: sodium 0.088 M. The method, boiled down: as §1

Consider GCCCTCGAAAGAGTGGGC ((((((....)))..))), for which the Tm in series [1] amounted to 52.7 °C. In addition, the folding enthalpy in series [2] is -25.6 kcal/mol.
As for GCGGCCGAAAGGCTACGC ((((((....)))..))), the Tm in series [1] was determined as 61.1 °C. In addition, the folding enthalpy in series [2] is -19.6 kcal/mol.
The like results for GATCATATATATGATC ((((((....)))))) were, in that order, 48.8 °C and -42 kcal/mol.
On to ATCGAGAAATCGAT (((((....))))), for which, in series [1], the Tm came out at 39.5 °C. Besides, the folding enthalpy in series [2] is -23.9 kcal/mol.
Turning to GAGCCGGGAAACCAGCTC ((((.((....)).)))), the Tm in series [1] amounted to 48 °C. Also, the folding enthalpy in series [2] is -37.8 kcal/mol.
Take GAGGGACGAAAGTCTCTC (((.(((....))).))): the Tm in series [1] stood at 55.4 °C. Further, the folding enthalpy in series [2] was -32.4 kcal/mol.
The like results for GCGGCGTTCCGC ((((....)))) were, in that order, 54.1 °C and -14.8 kcal/mol.
On to GATCATGATTATGATC ((((((....)))))), for which the Tm in series [1] was 47.5 °C. Further, the folding enthalpy in series [2] was -29.5 kcal/mol.
Consider GGCCGAGGAAACTTGGCC ((((.((....)).)))), for which the Tm in series [1] worked out at 59.4 °C. Moreover, in series [2], the folding enthalpy is -49.1 kcal/mol.
Taken in the same sequence, the figures for GTTATTGCGAAAGCAAAC (((..(((....)))))) were 29.1 °C and -10.3 kcal/mol.
Turning to GCTGGGCGAAAGCCAGGC ((..(((....)))..)), in series [1], the Tm was found to be 59.6 °C. Further, the folding enthalpy in series [2] is -17.7 kcal/mol.
The like results for GTGTGGGGAAACCTACAC ((((.((....)).)))) were, in that order, 50.6 °C and -32.6 kcal/mol.
The like results for GCATTGCGAAAGCATAGC ((..(((....)))..)) were, in that order, 48.8 °C and -19 kcal/mol.
Regarding GGTATCCGAAAGGAACC (((.(((....)))))), the Tm in series [1] is 44.4 °C. In series [2], the folding enthalpy was -18.8 kcal/mol.
For the sequence GTCTATCCGAAAGGAGAC (((..(((....)))))), the Tm in series [1] was determined as 31.8 °C. The folding enthalpy in series [2] was -16.5 kcal/mol.
As for GATCGCAGCGGCGATC ((((((....)))))), in series [1], the Tm stood at 68.4 °C. Besides, in series [2], the folding enthalpy was -28.8 kcal/mol.
Take TGAAGGAAACTTCA (((((....))))): in series [1], the Tm was found to be 31.8 °C. Moreover, the folding enthalpy in series [2] is -13.9 kcal/mol.
As for GGTGGCCCGAAAGGGACC (((..(((....)))))), the Tm in series [1] is 52.2 °C. Moreover, in series [2], the folding enthalpy was -12.7 kcal/mol.
Take GGAAGACGAAAGTCGTCC (((.(((....))).))): the Tm in series [1] was 56.2 °C. The folding enthalpy in series [2] was -18.9 kcal/mol.
Taken in the same sequence, the figures for GCATAGCGAAAGCGTTGC (((..((....))..))) were 56.8 °C and -27.1 kcal/mol.
As to GTTTCAGGAAACTGGAAC (((.(((....))).))), the Tm in series [1] is 43.3 °C. The folding enthalpy in series [2] is -26.4 kcal/mol.
On to GTGCTCCGAAAGGACCAC (((.(((....))).))), for which the Tm in series [1] turned out to be 45 °C. In addition, the folding enthalpy in series [2] is -27.5 kcal/mol.
Taken in the same sequence, the figures for GTGTCCGAAAGGAAACAC ((((((....)))..))) were 46.5 °C and -22.4 kcal/mol.
Consider GCGCTGCGAAAGCATGGC ((..(((....)))..)), for which the Tm in series [1] amounted to 43.6 °C. Besides, the folding enthalpy in series [2] is -19.4 kcal/mol.
With GTCTGACGAAAGTCTGAC (((.(((....))).))), the Tm in series [1] came to 57.2 °C. The folding enthalpy in series [2] was -34 kcal/mol.
GTTTGCCGAAAGGCTAAC (((.(((....))).))): the Tm in series [1] was found to be 51.7 °C. Moreover, the folding enthalpy in series [2] is -20.1 kcal/mol.
Turning to GCCCAATCGAAAGATGGC (((..(((....)))))), the Tm in series [1] is 43.3 °C. Also, the folding enthalpy in series [2] is -24.9 kcal/mol.
The like results for GATCGTGATACGATC ((((((...)))))) were, in that order, 57.2 °C and -35.9 kcal/mol.
Taken in the same sequence, the figures for GCGAGCGAAAGCTACGC ((((((....))).))) were 62.6 °C and -18 kcal/mol.
For GTTGTAGAAATACAAC ((((((....)))))), the Tm in series [1] stood at 47.5 °C. Also, the folding enthalpy in series [2] is -32.4 kcal/mol.
Turning to GATCGCCGCTGCGATC ((((((....)))))), in series [1], the Tm turned out to be 66.9 °C. The folding enthalpy in series [2] was -38.5 kcal/mol.
Turning to GATCGGTTATCCGATC ((((((....)))))), the Tm in series [1] was 58.9 °C. In addition, the folding enthalpy in series [2] is -36.8 kcal/mol.
As to AGACCGAAAGGTCT (((((....))))), in series [1], the Tm worked out at 68.6 °C. Also, the folding enthalpy in series [2] is -21.1 kcal/mol.
GCTAACGAAAGTTCGAGC ((((((....)))..))): the Tm in series [1] was 32.5 °C. The folding enthalpy in series [2] is -14.9 kcal/mol.
For GATCTGCCGCCAGATC ((((((....)))))), the Tm in series [1] was 51.4 °C. Further, the folding enthalpy in series [2] is -31.9 kcal/mol.
GTGGGCGAAAGCCGACAC ((((((....)))..))): in series [1], the Tm worked out at 53.8 °C. Also, the folding enthalpy in series [2] is -13.6 kcal/mol.
As for GATCAGCGGACTGATC ((((((....)))))), in series [1], the Tm stood at 50.3 °C. Also, in series [2], the folding enthalpy was -33.9 kcal/mol.

The values are drawn from the array DNA melting data of Ke et al. (doi:10.1101/2024.01.08.574731).
